Assay results reported in ChEMBL document CHEMBL2331324, “Synthesis and biological evaluation of guanidino analogues of roscovitine” (Eur J Med Chem, 2013).

Tests used:
[1] = target: Tyrosine-protein kinase JAK2 (Homo sapiens) (UniProt O60674); experiment: Inhibition of recombinant JAK2 (unknown origin) assessed as residual activity using [gamma-33P]ATP as substrate at 1 uM
In short: (§1)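 Recombinant kinase panel screened at 1 µM in duplicate. Reactions started with [γ-33P]ATP (800 cpm/pmol) at 5, 20 or 50 µM, chosen to sit at or below each enzyme's ATP Km. Stopped with phosphoric acid and spotted onto P81 filters. Result given as residual kinase activity.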

[2] = target: Serine/threonine-protein kinase TAO1 (Homo sapiens) (UniProt Q7L7X3); experiment: Inhibition of recombinant TAO1 (unknown origin) assessed as residual activity using [gamma-33P]ATP as substrate at 1 uM
In short: (§2)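 Kinase panel screen with each compound at 1 µM, in duplicate. Reactions were started with [γ-33P]ATP (800 cpm/pmol) at 5, 20 or 50 µM, chosen per enzyme to be at or below its ATP Km. Reactions were stopped with phosphoric acid and spotted onto P81 filters. Results are given as residual kinase activity.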

[3] = target: Aurora kinase B (Homo sapiens) (UniProt Q96GD4); experiment: Inhibition of recombinant AURB (unknown origin) assessed as residual activity using [gamma-33P]ATP as substrate at 1 uM; in short: as §1
[4] = target: Serine/threonine-protein kinase TBK1 (Homo sapiens) (UniProt Q9UHD2); experiment: Inhibition of recombinant TBK1 (unknown origin) assessed as residual activity using [gamma-33P]ATP as substrate at 1 uM; in short: as §2
[5] = target: Interleukin-1 receptor-associated kinase 4 (Homo sapiens) (UniProt Q9NWZ3); experiment: Inhibition of recombinant IRAK4 (unknown origin) assessed as residual activity using [gamma-33P]ATP as substrate at 1 uM; in short: as §1
[6] = target: Death-associated protein kinase 1 (Homo sapiens) (UniProt P53355); experiment: Inhibition of recombinant DAPK1 (unknown origin) assessed as residual activity using [gamma-33P]ATP as substrate at 1 uM; in short: as §1
[7] = target: Misshapen-like kinase 1 (Homo sapiens) (UniProt Q8N4C8); experiment: Inhibition of recombinant MINK1 (unknown origin) assessed as residual activity using [gamma-33P]ATP as substrate at 1 uM
In short: (§3)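 Selectivity panel run under previously published conditions. Screened at 1 μM in duplicate. Reactions started with [γ-33P]ATP (800 cpm/pmol) at 5, 20 or 50 μM, chosen to be at or below each enzyme's ATP Km. Stopped with phosphoric acid, spotted onto P81 filters. Result expressed as residual kinase activity.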

[8] = target: Serine/threonine-protein kinase 33 (Homo sapiens) (UniProt Q9BYT3); experiment: Inhibition of recombinant STK33 (unknown origin) assessed as residual activity using [gamma-33P]ATP as substrate at 1 uM; in short: as §2
[9] = target: Myosin light chain kinase, smooth muscle (Homo sapiens) (UniProt Q15746); experiment: Inhibition of recombinant SMMLCK (unknown origin) assessed as residual activity using [gamma-33P]ATP as substrate at 1 uM; in short: as §2
[10] = target: Dual specificity mitogen-activated protein kinase kinase 1 (Homo sapiens) (UniProt Q02750); experiment: Inhibition of recombinant MKK1 (unknown origin) assessed as residual activity using [gamma-33P]ATP as substrate at 1 uM; in short: as §3
[11] = target: Eukaryotic translation initiation factor 2-alpha kinase 3 (Homo sapiens) (UniProt Q9NZJ5); experiment: Inhibition of recombinant EIF2AK3 (unknown origin) assessed as residual activity using [gamma-33P]ATP as substrate at 1 uM; in short: as §1
[12] = target: Fibroblast growth factor receptor 1 (Homo sapiens) (UniProt P11362); experiment: Inhibition of recombinant FGF-R1 (unknown origin) assessed as residual activity using [gamma-33P]ATP as substrate at 1 uM; in short: as §1
[13] = target: Mitogen-activated protein kinase 15 (Homo sapiens) (UniProt Q8TD08); experiment: Inhibition of recombinant ERK8 (unknown origin) assessed as residual activity using [gamma-33P]ATP as substrate at 1 uM; in short: as §1
[14] = target: Dual specificity tyrosine-phosphorylation-regulated kinase 2 (Homo sapiens) (UniProt Q92630); experiment: Inhibition of recombinant DYRK2 (unknown origin) assessed as residual activity using [gamma-33P]ATP as substrate at 1 uM; in short: as §1
MCF7 = experiment: Cell cycle arrest in human MCF7 cells assessed as accumulation of cells in G2+M phase at 100 uM after 24 hrs by propidium iodide staining based flow cytometry relative to untreated control; type: functional
In short: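 Flow cytometry on MCF7 cells given 100 µM for 24 h. About one million cells fixed in 90% methanol and rehydrated. DNA stained with propidium iodide, read at 488/575 nm (ex/em). The value is the G2+M fraction of treated cells divided by the G2+M fraction of untreated control cells.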

[15] = target: Serine/threonine-protein kinase 16 (Homo sapiens) (UniProt O75716); experiment: Inhibition of recombinant MPSK1 (unknown origin) assessed as residual activity using [gamma-33P]ATP as substrate at 1 uM; in short: as §3
[16] = target: Mitogen-activated protein kinase 12 (Homo sapiens) (UniProt P53778); experiment: Inhibition of recombinant p38 MAPKgamma (unknown origin) assessed as residual activity using [gamma-33P]ATP as substrate at 1 uM; in short: as §2
[17] = target: MAP kinase-activated protein kinase 2 (Homo sapiens) (UniProt P49137); experiment: Inhibition of recombinant MAPKAPK2 (unknown origin) assessed as residual activity using [gamma-33P]ATP as substrate at 1 uM; in short: as §3
[18] = target: Inhibitor of nuclear factor kappa-B kinase subunit beta (Homo sapiens) (UniProt O14920); experiment: Inhibition of recombinant IKKbeta (unknown origin) assessed as residual activity using [gamma-33P]ATP as substrate at 1 uM; in short: as §1
[19] = target: Insulin-like growth factor 1 receptor (Homo sapiens) (UniProt P08069); experiment: Inhibition of recombinant IGF-1R (unknown origin) assessed as residual activity using [gamma-33P]ATP as substrate at 1 uM; in short: as §1
[20] = target: Dual specificity tyrosine-phosphorylation-regulated kinase 3 (Homo sapiens) (UniProt O43781); experiment: Inhibition of recombinant DYRK3 (unknown origin) assessed as residual activity using [gamma-33P]ATP as substrate at 1 uM; in short: as §1
[21] = target: Mitogen-activated protein kinase 10 (Homo sapiens) (UniProt P53779); experiment: Inhibition of recombinant JNK3 (unknown origin) assessed as residual activity using [gamma-33P]ATP as substrate at 1 uM; in short: as §3
[22] = target: Serine/threonine-protein kinase PLK1 (Homo sapiens) (UniProt P53350); experiment: Inhibition of recombinant PLK1 (unknown origin) assessed as residual activity using [gamma-33P]ATP as substrate at 1 uM; in short: as §3
[23] = target: High affinity nerve growth factor receptor (Homo sapiens) (UniProt P04629); experiment: Inhibition of recombinant TRKA (unknown origin) assessed as residual activity using [gamma-33P]ATP as substrate at 1 uM; in short: as §2
[24] = target: Serine/threonine-protein kinase PAK 2 (Homo sapiens) (UniProt Q13177); experiment: Inhibition of recombinant PAK2 (unknown origin) assessed as residual activity using [gamma-33P]ATP as substrate at 1 uM; in short: as §3
[25] = target: MAP kinase-activated protein kinase 3 (Homo sapiens) (UniProt Q16644); experiment: Inhibition of recombinant MAPKAPK3 (unknown origin) assessed as residual activity using [gamma-33P]ATP as substrate at 1 uM; in short: as §3

Serine/threonine-protein kinase 16 (Homo sapiens), sequence (O75716 whole entry): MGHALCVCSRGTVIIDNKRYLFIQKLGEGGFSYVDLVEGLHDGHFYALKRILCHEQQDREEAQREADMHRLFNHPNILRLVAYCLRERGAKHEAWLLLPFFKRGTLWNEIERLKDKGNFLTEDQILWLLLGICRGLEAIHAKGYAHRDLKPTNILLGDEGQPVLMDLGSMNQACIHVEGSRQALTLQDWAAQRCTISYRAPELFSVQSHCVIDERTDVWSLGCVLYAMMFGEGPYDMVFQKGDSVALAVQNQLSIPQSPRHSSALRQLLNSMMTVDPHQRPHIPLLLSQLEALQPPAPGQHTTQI
Misshapen-like kinase 1 (Homo sapiens), sequence (Q8N4C8 whole entry, looked up): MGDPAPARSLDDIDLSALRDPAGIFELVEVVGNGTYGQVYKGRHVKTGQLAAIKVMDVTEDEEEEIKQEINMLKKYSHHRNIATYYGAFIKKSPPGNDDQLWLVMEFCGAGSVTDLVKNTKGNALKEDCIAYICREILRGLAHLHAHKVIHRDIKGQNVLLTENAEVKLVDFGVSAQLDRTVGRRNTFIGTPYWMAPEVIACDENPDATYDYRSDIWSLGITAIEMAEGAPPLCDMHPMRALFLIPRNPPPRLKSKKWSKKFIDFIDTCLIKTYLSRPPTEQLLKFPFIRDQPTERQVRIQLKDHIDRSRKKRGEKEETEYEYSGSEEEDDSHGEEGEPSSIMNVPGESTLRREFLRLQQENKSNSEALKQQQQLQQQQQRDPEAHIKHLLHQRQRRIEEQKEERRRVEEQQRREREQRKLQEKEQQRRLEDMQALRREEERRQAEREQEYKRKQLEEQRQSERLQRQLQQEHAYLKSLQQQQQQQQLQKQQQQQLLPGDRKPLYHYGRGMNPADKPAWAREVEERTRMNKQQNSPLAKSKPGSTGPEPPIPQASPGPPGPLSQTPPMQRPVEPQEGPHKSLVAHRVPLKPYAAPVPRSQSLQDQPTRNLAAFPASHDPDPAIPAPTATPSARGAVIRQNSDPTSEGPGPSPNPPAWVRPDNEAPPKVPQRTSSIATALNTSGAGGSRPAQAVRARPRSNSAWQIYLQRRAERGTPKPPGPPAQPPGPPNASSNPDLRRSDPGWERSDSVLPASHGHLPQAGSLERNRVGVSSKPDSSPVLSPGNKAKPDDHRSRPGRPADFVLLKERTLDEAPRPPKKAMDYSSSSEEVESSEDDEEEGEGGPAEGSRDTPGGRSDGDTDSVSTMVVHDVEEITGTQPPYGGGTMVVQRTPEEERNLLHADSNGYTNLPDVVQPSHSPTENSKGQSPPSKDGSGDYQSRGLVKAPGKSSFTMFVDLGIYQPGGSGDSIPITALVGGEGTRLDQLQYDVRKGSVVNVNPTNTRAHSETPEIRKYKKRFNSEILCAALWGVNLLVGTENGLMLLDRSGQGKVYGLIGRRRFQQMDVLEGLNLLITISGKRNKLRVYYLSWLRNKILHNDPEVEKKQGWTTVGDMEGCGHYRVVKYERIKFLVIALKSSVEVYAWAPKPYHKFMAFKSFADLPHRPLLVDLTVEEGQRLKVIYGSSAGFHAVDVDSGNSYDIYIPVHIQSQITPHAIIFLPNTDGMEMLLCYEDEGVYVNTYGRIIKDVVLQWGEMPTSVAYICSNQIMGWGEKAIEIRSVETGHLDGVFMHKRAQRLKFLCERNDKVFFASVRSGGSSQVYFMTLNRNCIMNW
Mitogen-activated protein kinase 12 (Homo sapiens), sequence (P53778 whole entry): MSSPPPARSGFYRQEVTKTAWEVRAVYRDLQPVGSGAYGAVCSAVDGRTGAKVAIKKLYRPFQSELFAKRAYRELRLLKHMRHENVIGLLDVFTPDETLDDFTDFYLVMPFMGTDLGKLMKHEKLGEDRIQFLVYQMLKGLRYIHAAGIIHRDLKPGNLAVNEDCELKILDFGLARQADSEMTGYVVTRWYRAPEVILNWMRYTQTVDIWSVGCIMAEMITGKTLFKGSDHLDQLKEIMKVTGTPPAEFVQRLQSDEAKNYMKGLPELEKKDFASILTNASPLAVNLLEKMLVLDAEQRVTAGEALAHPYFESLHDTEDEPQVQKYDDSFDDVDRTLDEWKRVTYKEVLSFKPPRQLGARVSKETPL
Mitogen-activated protein kinase 10 (Homo sapiens), sequence (P53779 whole entry): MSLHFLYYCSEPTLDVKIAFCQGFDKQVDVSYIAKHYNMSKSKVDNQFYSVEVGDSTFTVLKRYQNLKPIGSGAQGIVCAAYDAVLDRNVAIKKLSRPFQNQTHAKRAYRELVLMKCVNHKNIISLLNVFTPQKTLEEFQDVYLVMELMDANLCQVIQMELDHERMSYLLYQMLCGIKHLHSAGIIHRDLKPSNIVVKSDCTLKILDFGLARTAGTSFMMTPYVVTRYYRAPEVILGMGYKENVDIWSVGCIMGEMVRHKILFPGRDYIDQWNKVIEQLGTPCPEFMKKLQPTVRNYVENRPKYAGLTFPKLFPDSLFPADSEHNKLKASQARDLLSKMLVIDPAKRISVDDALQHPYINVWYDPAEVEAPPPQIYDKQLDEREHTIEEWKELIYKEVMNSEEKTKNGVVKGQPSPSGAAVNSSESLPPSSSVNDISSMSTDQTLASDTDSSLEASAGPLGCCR
Mitogen-activated protein kinase 15 (Homo sapiens), sequence (Q8TD08 whole entry): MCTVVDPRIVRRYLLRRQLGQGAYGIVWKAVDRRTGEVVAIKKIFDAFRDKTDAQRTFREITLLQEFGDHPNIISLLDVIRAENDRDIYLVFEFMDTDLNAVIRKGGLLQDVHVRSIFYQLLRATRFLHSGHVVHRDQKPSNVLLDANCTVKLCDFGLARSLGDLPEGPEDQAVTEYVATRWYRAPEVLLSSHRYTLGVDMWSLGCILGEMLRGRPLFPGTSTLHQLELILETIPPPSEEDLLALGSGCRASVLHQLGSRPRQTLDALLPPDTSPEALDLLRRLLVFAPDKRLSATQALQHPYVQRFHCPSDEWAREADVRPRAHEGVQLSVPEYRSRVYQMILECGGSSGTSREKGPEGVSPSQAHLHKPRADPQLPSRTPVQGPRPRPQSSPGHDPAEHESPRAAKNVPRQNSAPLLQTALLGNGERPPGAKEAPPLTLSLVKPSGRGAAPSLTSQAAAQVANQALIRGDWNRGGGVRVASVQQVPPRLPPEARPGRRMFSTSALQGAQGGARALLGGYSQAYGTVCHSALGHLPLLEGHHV
Interleukin-1 receptor-associated kinase 4 (Homo sapiens), sequence (Q9NWZ3 whole entry): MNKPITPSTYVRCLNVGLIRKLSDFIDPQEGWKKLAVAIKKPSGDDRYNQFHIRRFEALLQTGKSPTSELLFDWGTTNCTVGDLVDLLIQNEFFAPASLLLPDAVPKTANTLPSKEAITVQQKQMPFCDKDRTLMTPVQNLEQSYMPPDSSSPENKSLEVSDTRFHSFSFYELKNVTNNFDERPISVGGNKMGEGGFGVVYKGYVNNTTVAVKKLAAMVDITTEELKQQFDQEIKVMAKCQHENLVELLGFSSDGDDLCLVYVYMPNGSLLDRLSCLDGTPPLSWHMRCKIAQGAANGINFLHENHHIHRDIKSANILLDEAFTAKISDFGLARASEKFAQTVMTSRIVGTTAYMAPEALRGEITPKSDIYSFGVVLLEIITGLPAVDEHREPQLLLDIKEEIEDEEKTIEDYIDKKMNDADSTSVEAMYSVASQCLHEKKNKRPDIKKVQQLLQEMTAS
Insulin-like growth factor 1 receptor (Homo sapiens), sequence (P08069 31-736 limits assumed): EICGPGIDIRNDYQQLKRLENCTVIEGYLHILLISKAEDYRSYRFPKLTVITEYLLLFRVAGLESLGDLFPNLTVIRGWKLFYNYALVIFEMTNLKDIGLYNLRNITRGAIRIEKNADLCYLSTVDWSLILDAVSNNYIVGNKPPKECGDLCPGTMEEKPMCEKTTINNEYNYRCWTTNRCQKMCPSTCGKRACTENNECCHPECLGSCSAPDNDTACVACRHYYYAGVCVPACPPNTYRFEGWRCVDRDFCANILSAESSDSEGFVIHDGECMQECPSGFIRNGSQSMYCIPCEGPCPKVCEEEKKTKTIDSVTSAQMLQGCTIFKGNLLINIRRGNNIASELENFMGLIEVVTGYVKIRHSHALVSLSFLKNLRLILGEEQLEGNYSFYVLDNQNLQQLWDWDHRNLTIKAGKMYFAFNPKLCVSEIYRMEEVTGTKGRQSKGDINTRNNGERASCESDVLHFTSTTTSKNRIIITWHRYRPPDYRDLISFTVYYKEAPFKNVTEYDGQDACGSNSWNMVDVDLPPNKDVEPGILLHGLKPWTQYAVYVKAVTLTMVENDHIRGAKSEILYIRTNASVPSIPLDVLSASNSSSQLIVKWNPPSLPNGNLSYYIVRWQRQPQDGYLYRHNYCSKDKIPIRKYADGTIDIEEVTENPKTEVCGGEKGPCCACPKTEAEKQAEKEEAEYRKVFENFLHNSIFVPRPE
Insulin-like growth factor 1 receptor (Homo sapiens), sequence (P08069 741-1367 limits assumed): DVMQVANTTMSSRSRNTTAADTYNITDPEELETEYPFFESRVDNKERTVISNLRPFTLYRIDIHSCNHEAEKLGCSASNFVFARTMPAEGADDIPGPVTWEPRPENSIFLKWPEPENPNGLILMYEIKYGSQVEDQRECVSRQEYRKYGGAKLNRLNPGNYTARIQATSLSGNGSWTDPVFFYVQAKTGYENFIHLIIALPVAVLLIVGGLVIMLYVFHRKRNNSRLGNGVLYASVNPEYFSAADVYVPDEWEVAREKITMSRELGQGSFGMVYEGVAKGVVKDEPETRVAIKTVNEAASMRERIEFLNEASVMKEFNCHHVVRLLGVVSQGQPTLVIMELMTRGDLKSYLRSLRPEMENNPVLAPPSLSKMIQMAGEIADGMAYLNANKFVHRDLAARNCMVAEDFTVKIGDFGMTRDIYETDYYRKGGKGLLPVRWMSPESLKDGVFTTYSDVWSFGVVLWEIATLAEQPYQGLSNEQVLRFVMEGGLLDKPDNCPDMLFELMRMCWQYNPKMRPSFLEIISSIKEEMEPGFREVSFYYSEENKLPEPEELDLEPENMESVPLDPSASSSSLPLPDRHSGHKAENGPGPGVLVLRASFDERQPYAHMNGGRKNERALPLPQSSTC

Structure (SMILES) | Activity [1] [%] | Activity [2] [%] | Activity [3] [%] | Activity [4] [%] | Activity [5] [%] | Activity [6] [%] | Activity [7] [%] | Activity [8] [%] | Activity [9] [%] | Activity [10] [%] | Activity [11] [%] | Activity [12] [%] | Activity [13] [%] | Activity [14] [%] | Ratio (MCF7) | Activity [15] [%] | Activity [16] [%] | Activity [17] [%] | Activity [18] [%] | Activity [19] [%] | further results
CC[C@@H](CO)Nc1nc(NC(=N)N)c2ncn(C(C)C)c2n1 | 16 | 9 | 70 | 90 | 11 | 36 | 75 | 9 | 32 | 28 | 11 | 5 | 18 | 16 | 1.6 | 28 | 71 | 48 | 76 | 5 | Activity [20]: 11%; Activity [21]: 80%; Activity [22]: 108%; Activity [23]: 28%; Activity [24]: 38%; Activity [25]: 78%
CC[C@H](CO)Nc1nc(NC(=N)N)c2ncn(C(C)C)c2n1 | 16 | 9 | 47 | 92 | 21 | 54 | 64 | 11 | 49 | 41 | 17 | 4 | 16 | 27 | 1.8 | 36 | 77 | 41 | 74 | 10 | Activity [20]: 18%; Activity [21]: 96%; Activity [22]: 108%; Activity [23]: 24%; Activity [24]: 45%; Activity [25]: 80%
